Data reported in ChEMBL document CHEMBL1944590, “Synthesis of 3-phenylsulfonylmethyl cyclohexylaminobenzamide-derived antagonists of CC chemokine receptor 2 (CCR2)” (Bioorg Med Chem Lett, 2012).
Each block holds one compound with its values, some of them ahead of it. The source made the active and inactive calls. The calls are words filed in the database; no cut-off is given here.

How the values were obtained:
[1] = molecular target: T1, C-C chemokine receptor type 2 (Homo sapiens, UniProt P41597); assay: Displacement of [125I]MCP-1 from CCR2 in human PMBC
Target sequence in this assay (P41597 whole entry): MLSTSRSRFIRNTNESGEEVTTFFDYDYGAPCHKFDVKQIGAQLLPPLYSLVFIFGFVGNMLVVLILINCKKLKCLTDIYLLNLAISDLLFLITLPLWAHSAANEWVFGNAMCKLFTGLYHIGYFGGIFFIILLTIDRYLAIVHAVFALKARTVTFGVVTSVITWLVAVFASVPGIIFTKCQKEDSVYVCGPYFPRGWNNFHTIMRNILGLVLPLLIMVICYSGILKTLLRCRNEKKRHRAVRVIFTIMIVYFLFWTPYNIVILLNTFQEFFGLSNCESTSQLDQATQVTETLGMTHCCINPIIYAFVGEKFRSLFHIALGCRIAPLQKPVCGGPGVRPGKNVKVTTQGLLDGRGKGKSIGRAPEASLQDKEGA

[2] = Metabolic stability of the compound in human liver microsomes assessed as compound remaining at 0.5 uM aftet 10 mins; format: ADME, Microsome; conditions: read-out: Stability
Procedure, shortened: (§1)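 Test compound at 0.5 μM initial concentration incubated 10 min with human, rat or mouse liver microsomes. Stability expressed as percentage of parent compound remaining at the end of incubation.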

[3] = Metabolic stability of the compound in rat liver microsomes assessed as compound remaining at 0.5 uM aftet 10 mins; format: ADME, Microsome; conditions: read-out: Stability; procedure, shortened: as §1
[4] = Metabolic stability of the compound in mouse liver microsomes assessed as compound remaining at 0.5 uM aftet 10 mins; format: ADME, Microsome; conditions: read-out: Stability; procedure, shortened: as §1
[5] = molecular target: C-C chemokine receptor type 5 (Homo sapiens, UniProt P51681); assay: Displacement of [125I]MIP-1beta from CCR5
[6] = molecular target: T1, C-C chemokine receptor type 2; assay: Displacement of [125I]MCP-1 from CCR2 in human PMBC up to 2400 nM
Procedure, shortened: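 Competition binding against [¹²⁵I]MCP-1 using human peripheral blood mononuclear cells at room temperature. IC50 typically given as the mean of two determinations (± standard deviation).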
Target sequence in this assay (P41597 whole entry, looked up): as the sequence (P41597 whole entry) above

[7] = molecular target: T1, C-C chemokine receptor type 2; assay: Displacement of [125I]MCP-1 from CCR2 in human THP1 cells; format: cell-based, THP-1
Procedure, shortened: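 Competition binding against [¹²⁵I]MCP-1 using THP-1 cells in place of peripheral blood mononuclear cells. IC50 typically given as the mean of two determinations.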
Target sequence in this assay (P41597 whole entry): as above

Homo sapiens = species: Homo sapiens; assay: Selectivity ratio of IC50 for CCR5 to IC50 for human CCR2

Sequence of C-C chemokine receptor type 5 (P51681 whole entry): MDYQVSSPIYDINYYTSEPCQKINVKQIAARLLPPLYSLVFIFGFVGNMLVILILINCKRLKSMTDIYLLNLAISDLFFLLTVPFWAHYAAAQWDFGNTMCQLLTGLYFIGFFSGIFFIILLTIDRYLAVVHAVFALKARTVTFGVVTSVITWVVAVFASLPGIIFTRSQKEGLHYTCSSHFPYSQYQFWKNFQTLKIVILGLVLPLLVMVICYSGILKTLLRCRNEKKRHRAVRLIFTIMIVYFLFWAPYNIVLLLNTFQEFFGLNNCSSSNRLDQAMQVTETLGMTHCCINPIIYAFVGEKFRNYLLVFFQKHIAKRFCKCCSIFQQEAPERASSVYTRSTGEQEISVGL

IC50 [1]: 310 nM
SMILES: CC(C)N[C@@H]1CC[C@H](NC(=O)CNC(=O)c2cccc(C(F)(F)F)c2)C[C@H]1CS(=O)(=O)c1ccccc1

IC50 [1]: 2900 nM
SMILES: CC(C)N(C)[C@@H]1CC[C@H](NC(=O)CNC(=O)c2cccc(C(F)(F)F)c2)C[C@H]1CS(=O)(=O)c1ccccc1

inhibition [6]: inactive
SMILES: CC(C)N(C)[C@H]1CC[C@@H](NC(=O)CNC(=O)c2cccc(C(F)(F)F)c2)C[C@H]1CS(=O)(=O)c1ccccc1

IC50 [1]: 79 nM
SMILES: CC(C)N(C)[C@@H]1CC[C@H](NC(=O)CNC(=O)c2cccc(C(F)(F)F)c2)C[C@@H]1CS(=O)(=O)c1ccccc1

IC50 [1]: 5.2 nM
SMILES: CC(C)N[C@@H]1CC[C@H](NC(=O)CNC(=O)c2cccc(C(F)(F)F)c2)[C@H](CS(=O)(=O)c2ccccc2)C1

IC50 [1]: 54 nM
remaining at 10 min, 0.5 µM [2]: 11%
remaining at 10 min, 0.5 µM [3]: 8%
remaining at 10 min, 0.5 µM [4]: 28%
SMILES: CCCN[C@@H]1CC[C@H](NC(=O)CNC(=O)c2cccc(C(F)(F)F)c2)C[C@@H]1CS(=O)(=O)c1ccccc1 (racemic)

IC50 [7]: 89 nM
SMILES: CC(C)N(C)[C@@H]1CC[C@H](NC(=O)CNC(=O)c2cccc(C(F)(F)F)c2)C[C@@H]1CS(=O)(=O)c1ccccc1 (racemic)

IC50 [1]: 27 nM
remaining at 10 min, 0.5 µM [2]: 24%
remaining at 10 min, 0.5 µM [3]: 23%
remaining at 10 min, 0.5 µM [4]: 25%
SMILES: CCN[C@@H]1CC[C@H](NC(=O)CNC(=O)c2cccc(C(F)(F)F)c2)C[C@@H]1CS(=O)(=O)c1ccccc1 (racemic)

IC50 [1]: 180 nM
SMILES: CN[C@@H]1CC[C@H](NC(=O)CNC(=O)c2cccc(C(F)(F)F)c2)C[C@@H]1CS(=O)(=O)c1ccccc1 (racemic)

IC50 [1]: 12 nM
remaining at 10 min, 0.5 µM [2]: 4.4%
remaining at 10 min, 0.5 µM [3]: 0.9%
remaining at 10 min, 0.5 µM [4]: 9.6%
SMILES: CC(C)N[C@@H]1CC[C@H](NC(=O)CNC(=O)c2cccc(C(F)(F)F)c2)C[C@@H]1CS(=O)(=O)c1ccccc1 (racemic)

Further lines, the compound ahead of its results:

SMILES: N[C@@H]1CC[C@H](NC(=O)CNC(=O)c2cccc(C(F)(F)F)c2)C[C@@H]1CS(=O)(=O)c1ccccc1 (racemic)
IC50 [1]: 59 nM
remaining at 10 min, 0.5 µM [2]: 100%
remaining at 10 min, 0.5 µM [3]: 57%
remaining at 10 min, 0.5 µM [4]: 96%

SMILES: N[C@@H]1CC[C@H](NC(=O)CNC(=O)c2cc(C(F)(F)F)ccc2NC(=O)N2CCC2)C[C@@H]1CS(=O)(=O)c1ccccc1 (racemic)
remaining at 10 min, 0.5 µM [2]: 70%
remaining at 10 min, 0.5 µM [3]: 71%
IC50 [5]: 7300 nM
remaining at 10 min, 0.5 µM [4]: 87%

SMILES: CC(C)N(C)[C@H]1CC[C@@H](NC(=O)CNC(=O)c2cccc(C(F)(F)F)c2)CC1
IC50 [1]: 72 nM

SMILES: N[C@@H]1CC[C@H](NC(=O)CNC(=O)c2cccc(C(F)(F)F)c2)C[C@H]1CS(=O)(=O)c1ccccc1
IC50 [1]: 3700 nM

SMILES: CC(C)N[C@H]1CC[C@@H](NC(=O)CNC(=O)c2cccc(C(F)(F)F)c2)CC1
IC50 [1]: 570 nM

SMILES: N[C@H]1CC[C@@H](NC(=O)CNC(=O)c2cccc(C(F)(F)F)c2)CC1
IC50 [1]: 4100 nM

SMILES: CC(C)N(C)[C@@H]1CC[C@H](NC(=O)CNC(=O)c2cc(C(F)(F)F)ccc2NC(=O)N2CCC2)C[C@@H]1CS(=O)(=O)c1ccccc1 (racemic)
IC50 [7]: 34 nM

SMILES: CCCN(C)[C@@H]1CC[C@H](NC(=O)CNC(=O)c2cccc(C(F)(F)F)c2)C[C@@H]1CS(=O)(=O)c1ccccc1 (racemic)
IC50 [1]: 370 nM

SMILES: N[C@@H]1CC[C@H](NC(=O)CNC(=O)c2cccc(C(F)(F)F)c2)[C@H](CS(=O)(=O)c2ccccc2)C1 (racemic)
IC50 [1]: 37 nM

SMILES: O=C(CNC(=O)c1cccc(C(F)(F)F)c1)N[C@H]1CC[C@@H](NC2CCC2)[C@@H](CS(=O)(=O)c2ccccc2)C1 (racemic)
IC50 [1]: 34 nM

SMILES: CCN[C@@H]1CC[C@H](NC(=O)CNC(=O)c2cc(C(F)(F)F)ccc2NC(=O)N2CCC2)C[C@@H]1CS(=O)(=O)c1ccccc1 (racemic)
IC50 [7]: 12 nM

SMILES: CN(C)[C@@H]1CC[C@H](NC(=O)CNC(=O)c2cccc(C(F)(F)F)c2)C[C@@H]1CS(=O)(=O)c1ccccc1 (racemic)
IC50 [1]: 130 nM
remaining at 10 min, 0.5 µM [2]: 4.4%
remaining at 10 min, 0.5 µM [3]: 3.9%
remaining at 10 min, 0.5 µM [4]: 4.3%

SMILES: O=C(CNC(=O)c1cccc(C(F)(F)F)c1)N[C@H]1CC[C@@H](N2CCCCC2)[C@@H](CS(=O)(=O)c2ccccc2)C1 (racemic)
IC50 [1]: 340 nM

SMILES: CC(C)N[C@@H]1CC[C@H](NC(=O)CNC(=O)c2cc(C(F)(F)F)ccc2NC(=O)N2CCC2)C[C@@H]1CS(=O)(=O)c1ccccc1 (racemic)
IC50 [5]: 810 nM
IC50 [7]: 6.6 nM
Ratio IC50 (Homo sapiens): > 100
